Laboratory results taken from ChEMBL document CHEMBL1629583, “Establishment of in vitro susceptibility testing methodologies and comparative activities of piperacillin in combination with the penem {beta}-lactamase inhibitor BLI-489” (2009).
In brackets after ≈: the same amount, converted by molar mass.

Columns and labels:
Format in all cases: functional
Streptococcus pneumoniae [1] = experiment: Antimicrobial activity against penicillin-susceptible Streptococcus pneumoniae clinical isolate after 18 to 22 hrs by broth microdilution method
Enterococcus faecium [2] = experiment: Antimicrobial activity against vancomycin-resistant Enterococcus faecium clinical isolate after 18 to 22 hrs by broth microdilution method
Klebsiella aerogenes = experiment: Antimicrobial activity against Enterobacter aerogenes clinical isolate after 18 to 22 hrs by broth microdilution method
Enterococcus faecalis [3] = experiment: Antimicrobial activity against vancomycin-resistant Enterococcus faecalis clinical isolate after 18 to 22 hrs by broth microdilution method
Serratia marcescens = experiment: Antimicrobial activity against Serratia marcescens clinical isolate after 18 to 22 hrs by broth microdilution method
[4] = tested on: Staphylococcus epidermidis; experiment: Antimicrobial activity against methicillin-resistant Staphylococcus epidermidis clinical isolate after 18 to 22 hrs by broth microdilution method
Enterococcus avium = experiment: Antimicrobial activity against Enterococcus avium clinical isolate after 18 to 22 hrs by broth microdilution method
Staphylococcus aureus [5] = experiment: Antimicrobial activity against methicillin-resistant Staphylococcus aureus clinical isolate after 18 to 22 hrs by broth microdilution method
Klebsiella pneumoniae = experiment: Antimicrobial activity against Klebsiella pneumoniae clinical isolate after 18 to 22 hrs by broth microdilution method
Streptococcus agalactiae = experiment: Antimicrobial activity against Streptococcus agalactiae clinical isolate after 18 to 22 hrs by broth microdilution method
Pseudomonas aeruginosa = experiment: Antimicrobial activity against Pseudomonas aeruginosa clinical isolate after 18 to 22 hrs by broth microdilution method
Providencia rettgeri [6] = experiment: Antimicrobial activity against Providencia rettgeri clinical isolate after 18 to 22 hrs by broth microdilution method
[7] = tested on: Acinetobacter haemolyticus; experiment: Antimicrobial activity against Acinetobacter haemolyticus clinical isolate after 18 to 22 hrs by broth microdilution method
Enterococcus faecalis [8] = experiment: Antimicrobial activity against Enterococcus faecalis clinical isolate after 18 to 22 hrs by broth microdilution method
Enterococcus faecium [9] = experiment: Antimicrobial activity against Enterococcus faecium clinical isolate after 18 to 22 hrs by broth microdilution method
Morganella morganii = experiment: Antimicrobial activity against Morganella morganii clinical isolate after 18 to 22 hrs by broth microdilution method
Staphylococcus aureus [10] = experiment: Antimicrobial activity against methicillin-resistant Staphylococcus aureus clinical isolate after 18 to 22 hrs by broth microdilution method in presence of beta-lactamase inhibitor BLI-489
How it was run: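 CLSI broth microdilution in Mueller-Hinton II broth. Antibiotic in serial dilution with the β-lactamase inhibitor held at a constant 4 μg/ml. Inoculum 10^5 CFU/ml. Incubated 18 to 22 h at 35°C in ambient air.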

Streptococcus pneumoniae [11] = experiment: Antimicrobial activity against penicillin-susceptible Streptococcus pneumoniae clinical isolate after 18 to 22 hrs by broth microdilution method in presence of beta-lactamase inhibitor BLI-489
How it was run: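 Streptococci were tested by CLSI broth microdilution in Mueller-Hinton II broth plus 5% lysed horse blood. Piperacillin was serially diluted with BLI-489 fixed at a constant 4 μg/ml. Inoculum was 10^5 CFU/ml, with 18 to 22 h at 35°C in ambient air. MIC was the lowest concentration completely inhibiting growth by eye.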

Citrobacter freundii = experiment: Antimicrobial activity against AmpC beta-lactamase-producing Citrobacter freundii clinical isolate after 18 to 22 hrs by broth microdilution method in presence of beta-lactamase inhibitor Tazobactam
How it was run: (§1)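 Piperacillin-tazobactam was tested on recent clinical isolates by CLSI broth microdilution in Mueller-Hinton II broth, with tazobactam at constant 4 μg/ml. Wells held 10^5 CFU/ml and were incubated 18 to 22 h at 35°C in ambient air. MIC was the lowest concentration with no growth visible to the unaided eye.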

Enterobacter cloacae = experiment: Antimicrobial activity against Enterobacter cloacae clinical isolate after 18 to 22 hrs by broth microdilution method in presence of beta-lactamase inhibitor Tazobactam; how it was run: as §1
Acinetobacter junii = experiment: Antimicrobial activity against Acinetobacter junii clinical isolate after 18 to 22 hrs by broth microdilution method in presence of beta-lactamase inhibitor Tazobactam; how it was run: as §1
Acinetobacter baumannii = experiment: Antimicrobial activity against Acinetobacter baumannii clinical isolate after 18 to 22 hrs by broth microdilution method in presence of beta-lactamase inhibitor Tazobactam; how it was run: as §1
[12] = tested on: Staphylococcus haemolyticus; experiment: Antimicrobial activity against Staphylococcus haemolyticus clinical isolate after 18 to 22 hrs by broth microdilution method in presence of beta-lactamase inhibitor Tazobactam
How it was run: (§2)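 Piperacillin-tazobactam was tested by CLSI broth microdilution in Mueller-Hinton II broth against clinical isolates. Inoculum was 10^5 CFU/ml, with 18 to 22 h incubation at 35°C in ambient air. MIC was read as the lowest concentration completely inhibiting visible growth.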

Haemophilus influenzae = experiment: Antimicrobial activity against beta-lactamase-negative Haemophilus influenzae clinical isolate after 18 to 22 hrs by broth microdilution method in presence of beta-lactamase inhibitor Tazobactam
How it was run: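 […] was used for CLSI broth microdilution with piperacillin-tazobactam. Inoculum was 10^5 CFU/ml, incubated 18 to 22 h at 35°C in ambient air. MIC was the lowest concentration with no growth visible to the unaided eye.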

Proteus mirabilis = experiment: Antimicrobial activity against Proteus mirabilis clinical isolate after 18 to 22 hrs by broth microdilution method in presence of beta-lactamase inhibitor Tazobactam; how it was run: as §2
Acinetobacter johnsonii [13] = experiment: Antimicrobial activity against Acinetobacter johnsonii clinical isolate after 18 to 22 hrs by broth microdilution method in presence of beta-lactamase inhibitor BLI-489
How it was run: (§3)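 CLSI broth microdilution in Mueller-Hinton II broth. Piperacillin serial dilutions were combined with BLI-489 held constant at 4 μg/ml. Inoculum was 10^5 CFU/ml. Plates were incubated 18 to 22 h at 35°C in ambient air. MIC was the lowest concentration completely inhibiting growth seen by the unaided eye. Piperacillin-tazobactam interpretive criteria were applied.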

Providencia rettgeri [14] = experiment: Antimicrobial activity against Providencia rettgeri clinical isolate after 18 to 22 hrs by broth microdilution method in presence of beta-lactamase inhibitor Tazobactam; how it was run: as §2
Acinetobacter johnsonii [15] = experiment: Antimicrobial activity against Acinetobacter johnsonii clinical isolate after 18 to 22 hrs by broth microdilution method in presence of beta-lactamase inhibitor Tazobactam; how it was run: as §1
[16] = tested on: Acinetobacter haemolyticus; experiment: Antimicrobial activity against Acinetobacter haemolyticus clinical isolate after 18 to 22 hrs by broth microdilution method in presence of beta-lactamase inhibitor BLI-489; how it was run: as §3

C[C@H]1COc2c(N3CCN(C)CC3)c(F)cc3c(=O)c(C(=O)O)cn1c23.C[C@H]1COc2c(N3CCN(C)CC3)c(F)cc3c(=O)c(C(=O)O)cn1c23.O [LEVOFLOXACIN]
MIC50 (Streptococcus pneumoniae [1]): 1 µg/mL | MIC90 (Streptococcus pneumoniae [1]): 1 µg/mL | MIC (Enterococcus faecium [2]): > 16 µg/mL | MIC50 (Enterococcus faecium [2]): > 16 µg/mL | MIC50 (Klebsiella aerogenes): 0.06 µg/mL | MIC90 (Klebsiella aerogenes): 0.5 µg/mL | MIC50 (Enterococcus faecalis [3]): 2 µg/mL | MIC50 (Serratia marcescens): 0.12 µg/mL | MIC90 (Serratia marcescens): 4 µg/mL | MIC50 [4]: 2 µg/mL | MIC90 [4]: > 16 µg/mL | MIC50 (Enterococcus avium): 2 µg/mL | MIC90 (Enterococcus avium): 2 µg/mL | MIC50 (Staphylococcus aureus [5]): 4 µg/mL | MIC90 (Staphylococcus aureus [5]): > 16 µg/mL | MIC50 (Klebsiella pneumoniae): 0.06 µg/mL | MIC90 (Klebsiella pneumoniae): 0.5 µg/mL | MIC50 (Streptococcus agalactiae): 1 µg/mL | MIC90 (Streptococcus agalactiae): 1 µg/mL | MIC50 (Pseudomonas aeruginosa): 1 µg/mL | MIC90 (Pseudomonas aeruginosa): > 16 µg/mL | MIC50 (Providencia rettgeri [6]): 1 µg/mL | MIC90 (Providencia rettgeri [6]): 16 µg/mL | MIC50 [7]: 0.12 µg/mL | MIC90 [7]: 2 µg/mL | MIC50 (Enterococcus faecalis [8]): 1 µg/mL | MIC90 (Enterococcus faecalis [8]): > 16 µg/mL | MIC50 (Enterococcus faecium [9]): 4 µg/mL | MIC90 (Enterococcus faecium [9]): > 16 µg/mL | MIC50 (Morganella morganii): 0.03 µg/mL | MIC90 (Morganella morganii): > 16 µg/mL

CCN1CCN(C(=O)N[C@@H](C(=O)N[C@@H]2C(=O)N3[C@@H]2SC(C)(C)[C@@H]3C(=O)O)c2ccccc2)C(=O)C1=O [PIPERACILLIN]
MIC50 (Staphylococcus aureus [10]): 32 µg/mL | MIC50 (Streptococcus pneumoniae [1]): 0.015 µg/mL (≈ 0.029 µM) | MIC90 (Streptococcus pneumoniae [1]): 0.03 µg/mL (≈ 0.058 µM) | MIC (Enterococcus faecium [2]): > 128 µg/mL | MIC50 (Enterococcus faecium [2]): > 128 µg/mL | MIC50 (Klebsiella aerogenes): 4 µg/mL (≈ 7.73 µM) | MIC90 (Klebsiella aerogenes): 128 µg/mL (≈ 247 µM) | MIC50 (Enterococcus faecalis [3]): 2 µg/mL (≈ 3.86 µM) | MIC90 (Enterococcus faecalis [3]): > 128 µg/mL | MIC (Streptococcus pneumoniae [11]): ≤ 0.004 µg/mL | MIC50 (Streptococcus pneumoniae [11]): ≤ 0.004 µg/mL | MIC90 (Streptococcus pneumoniae [11]): ≤ 0.004 µg/mL | MIC50 (Serratia marcescens): 4 µg/mL (≈ 7.73 µM) | MIC90 (Serratia marcescens): > 128 µg/mL | MIC50 (Citrobacter freundii): 8 µg/mL | MIC90 (Citrobacter freundii): > 128 µg/mL | MIC50 (Enterobacter cloacae): 2 µg/mL | MIC90 (Enterobacter cloacae): > 128 µg/mL | MIC50 (Acinetobacter junii): ≤ 0.12 µg/mL | MIC90 (Acinetobacter junii): 32 µg/mL | MIC50 (Acinetobacter baumannii): > 128 µg/mL | MIC90 (Acinetobacter baumannii): > 128 µg/mL | MIC50 [12]: 32 µg/mL | MIC90 [12]: > 128 µg/mL | MIC50 [4]: 8 µg/mL (≈ 15.5 µM) | MIC90 [4]: 64 µg/mL (≈ 124 µM) | MIC50 (Enterococcus avium): 16 µg/mL (≈ 30.9 µM) | MIC90 (Enterococcus avium): 64 µg/mL (≈ 124 µM) | MIC50 (Staphylococcus aureus [5]): > 128 µg/mL | MIC50 (Haemophilus influenzae): 0.008 µg/mL | MIC90 (Haemophilus influenzae): 0.03 µg/mL | MIC50 (Klebsiella pneumoniae): 8 µg/mL (≈ 15.5 µM) | MIC90 (Klebsiella pneumoniae): 128 µg/mL (≈ 247 µM) | MIC50 (Streptococcus agalactiae): 0.12 µg/mL (≈ 0.232 µM) | MIC90 (Streptococcus agalactiae): 0.25 µg/mL (≈ 0.483 µM) | MIC50 (Pseudomonas aeruginosa): 16 µg/mL (≈ 30.9 µM) | MIC90 (Pseudomonas aeruginosa): > 128 µg/mL | MIC50 (Providencia rettgeri [6]): 2 µg/mL (≈ 3.86 µM) | MIC50 (Proteus mirabilis): 0.25 µg/mL | MIC90 (Proteus mirabilis): 2 µg/mL | MIC50 (Acinetobacter johnsonii [13]): 4 µg/mL | MIC90 (Acinetobacter johnsonii [13]): 16 µg/mL | MIC50 (Providencia rettgeri [14]): 2 µg/mL | MIC90 (Providencia rettgeri [14]): 16 µg/mL | MIC50 (Acinetobacter johnsonii [15]): ≤ 0.12 µg/mL | MIC90 (Acinetobacter johnsonii [15]): 32 µg/mL | MIC50 [7]: 4 µg/mL (≈ 7.73 µM) | MIC90 [7]: 128 µg/mL (≈ 247 µM) | MIC (Enterococcus faecalis [8]): 2 µg/mL (≈ 3.86 µM) | MIC50 (Enterococcus faecalis [8]): 2 µg/mL (≈ 3.86 µM) | MIC90 (Enterococcus faecalis [8]): 4 µg/mL (≈ 7.73 µM) | MIC50 [16]: 4 µg/mL | MIC90 [16]: 16 µg/mL | MIC50 (Enterococcus faecium [9]): 32 µg/mL (≈ 61.8 µM) | MIC90 (Enterococcus faecium [9]): > 128 µg/mL | MIC50 (Morganella morganii): 8 µg/mL (≈ 15.5 µM) | MIC90 (Morganella morganii): > 128 µg/mL
